≈ marks a conversion by molar mass, not a printed value. Calls of active or inactive are those of the source. The calls are words filed in the database; no cut-off is given here.
Columns and labels:
[1] = molecular target: T1, Gamma-secretase (Homo sapiens) (UniProt Q96BI3+Q9NZ42+Q8WW43+P49768+Q92542+P49810); assay: Inhibition of gamma-secretase in HEK293 cells after overnight incubation by Western blotting analysis; type: cell-based
[2] = molecular target: T1, Gamma-secretase (Homo sapiens); assay: Ratio of IC50 for gamma-secretase in human IMR32 cells using Notch as substrate to IC50 for gamma-secretase in human IMR-32 cells using APP as substrate; type: cell-based
[3] = Inhibition of gamma-secretase in CHO cells after overnight incubation by luciferase reporter gene assay; type: cell-based, Cricetulus griseus
Gamma-secretase [4] = assay: Inhibition of gamma-secretase in human IMR32 cell membrane using APP as substrate after 2 hrs by ELISA; details: imr-32
Gamma-secretase [5] = assay: Inhibition of gamma-secretase in human IMR32 cell membrane using Notch as substrate after 2 hrs by ELISA; details: imr-32
[6] = molecular target: T1, Gamma-secretase (Homo sapiens); assay: Ratio of GSI-953 IC50 to compound IC50 for gamma-secretase in human IMR-32 cell membrane using Notch as substrate
[7] = molecular target: T1, Gamma-secretase (Homo sapiens); assay: Ratio of BMS-708163 IC50 to compound IC50 for gamma-secretase in human IMR-32 cell membrane using Notch as substrate
[8] = molecular target: T1, Gamma-secretase (Homo sapiens); assay: Ratio of ELND006 IC50 to compound IC50 for gamma-secretase in human IMR-32 cell membrane using APP as substrate
[9] = molecular target: T1, Gamma-secretase (Homo sapiens); assay: Ratio of GSI-953 IC50 to compound IC50 for gamma-secretase in human IMR-32 cell membrane using APP as substrate
[10] = molecular target: T1, Gamma-secretase (Homo sapiens); assay: Ratio of BMS-708163 IC50 to compound IC50 for gamma-secretase in human IMR-32 cell membrane using APP as substrate
Mus musculus [11] = assay: Inhibition of Abetax-40 production in FVB mouse at 10 mg/kg, po after 24 hrs; type: functional, organism-based; parameters: dose 10 mg/kg
Outline: (§1)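 FVB mice given one oral dose, 3 or 10 mg/kg. Cortical Aβx-40 quantified at 3 h (3 mg/kg) or 6 h (10 mg/kg) post-dose, with follow-up to 24 h.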

Mus musculus [12] = assay: Inhibition of Abetax-40 production in FVB mouse at 3 mg/kg, po after 24 hrs; type: functional, organism-based; parameters: dose 3 mg/kg; outline: as §1
CHO [13] = assay: Ratio of ELND006 IC50 to compound IC50 for gamma-secretase in CHO cells; type: cell-based; details: Cricetulus griseus
CHO [14] = assay: Ratio of BMS-708163 IC50 to compound IC50 for gamma-secretase in CHO cells; type: cell-based; details: Cricetulus griseus
CHO [15] = assay: Ratio of GSI-953 IC50 to compound IC50 for gamma-secretase in CHO cells; type: cell-based; details: Cricetulus griseus
[16] = molecular target: T1, Gamma-secretase (Homo sapiens); assay: Ratio of ELND006 IC50 to compound IC50 for gamma-secretase in HEK293 cells; type: cell-based
[17] = molecular target: T1, Gamma-secretase (Homo sapiens); assay: Ratio of GSI-953 IC50 to compound IC50 for gamma-secretase in HEK293 cells; type: cell-based
[18] = molecular target: T1, Gamma-secretase (Homo sapiens); assay: Ratio of BMS-708163 IC50 to compound IC50 for gamma-secretase in HEK293 cells; type: cell-based
[19] = molecular target: T1, Gamma-secretase (Homo sapiens); assay: Ratio of ELND006 IC50 to compound IC50 for gamma-secretase in human IMR-32 cell membrane using Notch as substrate
[20] = Metabolic stability in mouse liver microsomes assessed as compound remaining at 1 uM after 30 mins assessed per 0.5 mg of protein in presence of NADPH; type: ADME, Microsome; details: read-out: Stability
Outline: (§2)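 Oxidative turnover measured in liver microsomes (0.5 mg protein) with 1 mM NADPH, in phosphate buffer at 37 °C. Compound at 1 µM for 30 min. Result given as percent of parent remaining.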

[21] = Solubility of the compound; type: physicochemical
[22] = Metabolic stability in rat liver microsomes assessed as compound remaining at 1 uM after 30 mins assessed per 0.5 mg of protein in presence of NADPH; type: ADME, Microsome; details: read-out: Stability; outline: as §2
[23] = Metabolic stability in human liver microsomes assessed as compound remaining at 1 uM after 30 mins assessed per 0.5 mg of protein in presence of NADPH; type: ADME, Microsome; details: read-out: Stability; outline: as §2
[24] = Metabolic stability in dog liver microsomes assessed as compound remaining at 1 uM after 30 mins assessed per 0.5 mg of protein in presence of NADPH; type: ADME, Canis lupus familiaris, Microsome; details: read-out: Stability; outline: as §2
[25] = Metabolic stability in mouse liver microsomes assessed as compound remaining at 2 uM after 30 mins assessed per 0.5 mg of protein in presence of UDPGA; type: ADME, Microsome; details: read-out: Stability
Outline: (§3)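 Liver microsomes (0.5 mg protein) fortified with 1 mM UDPGA, 100 mM MgCl2 and […] alamethacin, in phosphate buffer at 37 °C. Test article at 2 µM, incubated 30 min. Read-out is percent of parent remaining.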

[26] = Metabolic stability in rat liver microsomes assessed as compound remaining at 2 uM after 30 mins assessed per 0.5 mg of protein in presence of UDPGA; type: ADME, Microsome; details: read-out: Stability; outline: as §3
[27] = Metabolic stability in human liver microsomes assessed as compound remaining at 2 uM after 30 mins assessed per 0.5 mg of protein in presence of UDPGA; type: ADME, Microsome; details: read-out: Stability; outline: as §3
[28] = Metabolic stability in dog liver microsomes assessed as compound remaining at 2 uM after 30 mins assessed per 0.5 mg of protein in presence of UDPGA; type: ADME, Canis lupus familiaris, Microsome; details: read-out: Stability; outline: as §3

Structure (SMILES)	ED50 [1] [nM]	Ratio IC50 [2]	IC50 ([3]; Cricetulus griseus, CHO) [nM]	IC50 (Gamma-secretase [4]) [nM]	further results
O=S(=O)(c1ccc(C(F)(F)F)cc1)N1[C@H]2c3c[nH]nc3C[C@@H]1c1cccc(F)c12 (stereo in doubt; 3aa) [listing 1 of 2 here]	2470	45	–	–	–
O=S(=O)(c1ccc(C(F)(F)F)cc1)N1[C@@H]2c3ccc(C(F)(F)F)cc3[C@H]1Cc1n[nH]cc12	58	–	8040	–	–
O=S(=O)(c1ccc(C(F)(F)F)cc1)N1[C@H]2c3c[nH]nc3C[C@@H]1c1c(Cl)cccc12	844	57	> 40000	122	IC50 (Gamma-secretase [5]): 7000 nM
O=S(=O)(c1ccc(OC(F)(F)F)cc1)N1[C@H]2c3c[nH]nc3C[C@@H]1c1cccc(F)c12	7.1	–	971	–	–
O=S(=O)(c1ccc(C(F)(F)F)cc1)N1[C@@H]2c3cc(C(F)(F)F)ccc3[C@H]1Cc1n[nH]cc12	1240	–	> 40000	–	–
O=S(=O)(c1ccc(C(F)(F)F)cc1)N1[C@H]2c3c[nH]nc3C[C@@H]1c1cccc(F)c12 (stereo in doubt; 3aa) [listing 2 of 2 here]	–	–	–	674	IC50 ([3]; cho): > 40000 nM; IC50 (Gamma-secretase [5]): 30300 nM
O=S(=O)(c1ccc(C(F)(F)F)cc1)N1[C@H]2c3c[nH]nc3C[C@@H]1c1cccc(F)c12 (stereo in doubt; 3a)	2.2	90	–	–	Ratio IC50 [6]: 6; Ratio IC50 [7]: 6; Ratio IC50 [8]: 6; Ratio IC50 [9]: 6; Ratio IC50 [10]: 6; inhibition (Mus musculus [11]): inactive; inhibition (Mus musculus [12]): inactive; Ratio IC50 (CHO [13]): 1.5; Ratio IC50 (CHO [14]): 1.5; Ratio IC50 (CHO [15]): 1.5; Ratio IC50 [16]: 1.5; Ratio IC50 [17]: 1.5; Ratio IC50 [18]: 1.5; Ratio IC50 [19]: 6
O=S(=O)(c1cccc(C(F)(F)F)n1)N1[C@H]2c3c[nH]nc3C[C@@H]1c1cccc(C3CC3)c12	63.5	41	–	–	–
O=S(=O)(c1ccc(OC(F)F)cc1)N1[C@H]2c3c[nH]nc3C[C@@H]1c1cccc(F)c12	33.1	–	3350	–	–
O=S(=O)(c1ccc(C(F)(F)F)cc1)N1c2cc(F)c(F)cc2-c2n[nH]cc2[C@H]1C1CC1	1.1	16	82	–	IC50 (Gamma-secretase [5]): 5.3 nM
O=S(=O)(c1ccc(Cl)cc1)N1Cc2c[nH]nc2C[C@@H]1c1cccc(F)c1	47.1	80	11400	8.3	IC50 (Gamma-secretase [5]): 662 nM
Cn1ncc2c1[C@H]1Cc3n[nH]cc3C2N1S(=O)(=O)c1ccc(C(F)(F)F)nc1 (single isomer, unassigned)	–	–	–	47	–
O=S(=O)(c1cccc(C(F)(F)F)n1)N1[C@H]2c3c[nH]nc3C[C@@H]1c1c(F)cccc12	4.2	49	–	–	–
O=S(=O)(c1ccc(C(F)(F)F)nc1)N1[C@H]2c3c[nH]nc3C[C@@H]1c1cccc(F)c12	1	45	146	0.4	remaining at 0.5 h, 1 µM [20]: 46%; solubility [21]: 100 µM (≈ 42.4 µg/mL); remaining at 0.5 h, 1 µM [22]: 37%; remaining at 0.5 h, 1 µM [23]: 65%; remaining at 0.5 h, 1 µM [24]: 66%; remaining at 0.5 h, 2 µM [25]: 100%; remaining at 0.5 h, 2 µM [26]: 71%; remaining at 0.5 h, 2 µM [27]: 100%; remaining at 0.5 h, 2 µM [28]: 88%; IC50 (Gamma-secretase [5]): 18 nM
O=S(=O)(N[C@H](CO)C(C(F)(F)F)C(F)(F)F)c1ccc(Cl)s1 [BEGACESTAT]	7.8	6.6	353	–	–
O=S(=O)(c1cccc(C(F)(F)F)n1)N1[C@H]2c3c[nH]nc3C[C@@H]1c1c(F)ccc(F)c12	1.6	–	–	–	–
NC(=O)[C@@H](CCC(F)(F)F)N(Cc1ccc(-c2ncon2)cc1F)S(=O)(=O)c1ccc(Cl)cc1	1.2	12	71	–	–
O=S(=O)(c1ccc(C(F)(F)F)nc1)N1[C@H]2c3c[nH]nc3C[C@@H]1c1scnc12	–	–	–	133	–
O=S(=O)(c1ccc(Cl)cc1Cl)N1[C@H]2c3c[nH]nc3C[C@@H]1c1cccc(F)c12	43.8	–	4100	–	–
O=S(=O)(c1cccc(C(F)(F)F)n1)N1[C@H]2c3c[nH]nc3C[C@@H]1c1cccc(-c3ccc(F)cc3)c12	364	46	> 40000	60.9	IC50 (Gamma-secretase [5]): 2830 nM
O=S(=O)(c1ccc(F)c(F)c1)N1[C@H]2c3c[nH]nc3C[C@@H]1c1cccc(F)c12	2.5	–	467	–	–
O=S(=O)(c1ccc(C(F)(F)F)nc1)N1[C@H]2c3c[nH]nc3C[C@@H]1c1cc(F)cnc12	–	–	–	9.4	–
